According to ChEMBL document CHEMBL4513216, “Probing the Open Global Health Chemical Diversity Library for Multistage-Active Starting Points for Next-Generation Antimalarials” (ACS Infect Dis, 2020):

Experiment: Toxicity liver stage against HepG2, at 10uM
Format: cell-based
Parameters: test concentration 10 uM, cell line HepG2-A16-CD81EGFP
Settings: human, HepG2-A16-CD81EGFP cells; read-out: INHIBITION
Method in brief: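 Uninfected HepG2-A16-CD81EGFP cells, 3 × 10^3 per well, 1536-well, plated on prespotted compound at 10 μM final, parasite-free screening media added to match infected plates; puromycin 10 μM positive, DMSO 0.5% negative; run in parallel with 48 h PbLuc assay at 37 °C, 5% CO2; viability by CellTiter-Glo luminescence, normalized to controls.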

Structure (SMILES) | cytotoxicity at 10 µM [%]
COc1ccc(F)cc1C(=O)C1CCCN(Cc2cnc(C)s2)C1 (centres undefined) | 6.26
O=C(c1ccc2c(c1)OCO2)N1CCN2C(=O)NC[C@H]2C1 | 2.02
CC(C)COC(=O)N1CC(=O)N(Cc2ccco2)CC(O)C1 (centres undefined) | -1.7
CCN1CC(O)CN(C(=O)c2ccc(SC)cc2)CC1=O (centres undefined) | 6.88
CC(C)C[C@H](NC(=O)Nc1ccc(F)c(Cl)c1)C(=O)O | -43
N#Cc1nc(COc2ccc3c(c2)OCO3)oc1NC1CC1 | -43
CCO[C@@H]1CC[C@H]2[C@H]1OCCN2C(=O)c1ccc(C)o1 | -149
Cc1cc2nc(SCC(=O)N3CCOCC3)n(C(C)C)c(=O)c2[nH]1 | 11
COc1cccc(C(=O)Oc2cc(=O)n3cccc(C)c3n2)c1 | 6.36
O=c1[nH]nc2c(N3CCCCCC3)nccn12 | 10.5
Cn1cc2c(n1)C(CNC(=O)Cc1ccsc1)OCC2 (centres undefined) | 0.175
O=C(NCCCN1CCOCC1)c1ccn(COc2ccc(Br)cc2)n1 | 5.39
Cc1cc(N2CCC(Cc3ccccc3)CC2)ncn1 | 3.51
Cc1cc(C(F)(F)F)nn1C(C)C(=O)Nc1ccc(Cl)cn1 (centres undefined) | 11.6
CC(C)(C)NC(=O)CCn1ncc2c(Cl)cccc21 | 7.25
CN1CCCCC[C@@H]2[C@@H]1[C@H](c1ccccc1)CN2C(=O)c1cccnc1 | -24.4
CN1CCCC[C@@H]2[C@H]1[C@@H](c1ccccc1)CCN2C(=O)c1cccnc1 | -21.2
Cc1cc(C)nc(Nc2cccc(C3CCCN(CC4CC4)C3)n2)n1 (centres undefined) | -11.3
COCC(=O)N1CCc2nc(-c3cnccn3)nc(O)c2C1 | 27.7
CS(=O)(=O)N1CCC(C(=O)NC(Cc2ccsc2)c2cccnc2)CC1 (centres undefined) | -12.5
O=C(N[C@@H]1CN(Cc2cccc(F)c2)C[C@H]1O)c1cscn1 | -4.66
CC(=O)N1CC(Cc2nccc3ccn(C)c23)C1 | 0.668

Structure (SMILES) | cytotoxicity at 10 µM [%]
COc1ccccc1C(=O)N1CC(Cc2nccc3ccn(C)c23)C1 | -0.619
O=C(NC1CC1)C1CCc2nnc(-c3cccnc3)n21 (centres undefined) | 8.96
Cn1nc(C2CCNC2)c2c(C(=O)NCC(F)(F)F)cc(C3CC3)nc21 (centres undefined) | 8.41
Fc1ccc2c(c1)CCC2NCc1ccc(N2CCOCC2)cc1 (centres undefined) | -1.54
COCCn1nc(C(=O)N2CCOCC2C)ccc1=O (centres undefined) | -8.97
COc1ccc(NC(=O)Cc2c(C)nn(C)c2C)cc1F | 10.1
COC(=O)CCNC(=O)c1c[nH]cc1-c1ccccc1OC | 6.17
Cc1csc(C2(NC(=O)NCCN3CCOCC3)CCC2)n1 | -0.746
CCCNC(=O)CN1CCCC1c1nc(Cc2ccc(F)cc2)no1 (centres undefined) | 4.8
CCN(CC)CC1CCN(Cc2ncc(C(C)(C)C)o2)CC1 | -7.22
CC(C)(C)NC(=O)c1cccc(CN2CCS(=O)(=O)CC2)c1 | 4.5
Cc1ccc(C(CNCc2nccn2C)N2CCOCC2)s1 (centres undefined) | -1.76
Cc1ccoc1CNCc1nnc2n1CCCC2C(F)(F)F (centres undefined) | 13.9
O=C(NS(=O)(=O)c1ccccc1C(F)(F)F)c1cccc2c1OCCO2 | 5.56
Cc1nnc(NC(=O)c2cc(S(=O)(=O)N3CCSCC3)c[nH]2)s1 | -7.01
CC(C)c1nc(CC(=O)N(C)Cc2ccc3c(c2)OCO3)cs1 | -13.5
COc1ccc(CNC(=O)NCc2ccc(C)cc2)cn1 | -5.63
CSCC(=O)N(C)Cc1ccc(N(C)C)cc1 | 8.63
COc1cccc(CCNC(=O)CCS(=O)(=O)C2CCCC2)c1 | 2.2
COCCCn1ccc(NC(=O)NCCn2ccnc2)n1 | -2.14
CCn1c(=O)n(Cc2nc(C3CC3)no2)c2ccccc21 | -43.2
CCOc1cccc(CNC(C)c2ccc(-n3ccnc3)cc2)c1O (centres undefined) | -38.3

Structure (SMILES) | cytotoxicity at 10 µM [%]
Cc1ccc(CNC(=O)Cn2c(=O)c3cccnc3n2C)cc1F | -2.83
CCC(Nc1nnnn1-c1ccccc1)C(=O)NCc1cccs1 (centres undefined) | -1.12
O=C1OCCN1CCCN1CCCC1c1ccc(O)cc1 (centres undefined) | -6.3
Cc1cnn(CCNCc2nc(-c3ccsc3)oc2C)c1 | -3.55
Cc1nc(C)n(Cc2cccc(NC(=O)NC(C)(CO)C3CC3)c2)n1 (centres undefined) | 14.3
Cc1cnc(CN2CCN(c3ccnc(-c4ccccc4)n3)CC2)cn1 | 3.61
Cc1nnc(NC(=O)CN2CCCC(c3ccn[nH]3)C2)s1 (centres undefined) | -37.6
CCOc1ccc(C(C)NC(=O)N2CCC(C(N)=O)CC2)cc1OC (centres undefined) | -4.56
Clc1ccc(OCCN2CCN(CCn3cncn3)CC2)cc1 | -17.4
COc1ncccc1CN1C[C@@H]2CN(c3ncccn3)C[C@@H]2C1 | -5.11
CC(C)n1c2ccccc2c2c1cc(C(=O)N(C)C)n2C(=O)N(C)C | -95
CO[C@@H]1CC[C@H]2[C@H]1OCCN2C(=O)COc1ccc(C)cc1 | -99
CCC1=N[C@@]2(CC[C@@H]3CN(C(=O)NCC4CCCCC4)C[C@@H]32)C(=O)N1 | -70.2
CCN(CC)C(=O)[C@@H]1C[C@@H](NC(=O)c2cccc(N(C)C)c2)CN1C | 6.69
COCCN(Cc1ccccc1Cl)c1nc(CCN)nc2ccccc12 | 12.9
Cc1cc(C2CCCCN2C(=O)CN2C(=O)OC(C)(C)C2=O)no1 (centres undefined) | 3.35
NC(=O)c1csc(N2CCN(C3CCc4ccccc4C3)CC2)n1 (centres undefined) | 1.67
O=C(c1cc(=O)[nH]c(=O)[nH]1)N1CCCC(CO)(CC2CC2)C1 (centres undefined) | -3.02
Cc1cc(CC(C)Nc2nc(-c3cccnc3)nc3c2CNC3)[nH]n1 (centres undefined) | 3.28
Cc1cc(C(=O)N2C[C@H](CO)C[C@H](CN3CCOCC3)C2)cnc1C | 3.98
Nc1ncccc1CN1CCOCC1CC(=O)NCc1ccccn1 (centres undefined) | 9.66
Cc1nc(CN2CCCC(CCc3ccccc3C)C2)c[nH]1 (centres undefined) | -1.35

Structure (SMILES) | cytotoxicity at 10 µM [%]
COCCc1noc(CN(C)c2nc(C)nc(C)c2C)n1 | 4.24
CC1(Cc2ccc3c(c2)OCO3)CCCN(S(=O)(=O)N2CCOCC2)C1 (centres undefined) | -5.39
CCNC(=O)[C@@H]1C[C@H](N)CN1Cc1ccc(-c2ccccc2C#N)o1 | -38.2
CCCc1nnc(N2CCC3(CCC(=O)N(C)C3)CC2)o1 | 3.96
CNCc1cn(CC2CCN(Cc3cccs3)CC2)nn1 | -4.47
CC(C)C1CN(C(=O)c2cn3ccccc3n2)CCCN1CC1CC1 (centres undefined) | -13.6
Cc1cccc(CN2CCN(c3ncnc4[nH]cnc34)CC2CCO)n1 (centres undefined) | -3.09
COc1cnc(N2CCCN(Cc3ccc(F)cc3)CC2)nc1 | -5.41
Cc1cc(C(=O)N2C[C@H](C(C)C)[C@@H](N(C)C)C2)cs1 | -0.421
CCCc1cc(C(=O)N2CCC3(CCCN(CCO)C3=O)C2)cs1 (centres undefined) | -144
COc1ccc(CCN2C(=O)O[C@@H]3CN(C4CCSCC4)C[C@@H]32)cc1 | 1.6
Cc1cc2nc(C(C)C)cc(NC(C)c3nncn3C)n2n1 (centres undefined) | 2.83
Cc1nc(C(F)(F)F)nc(N2CCC3(CC2)CC(C(=O)O)N(C)C3)c1C (centres undefined) | -4.14
Cc1ocnc1C(=O)N1CCC2(CC1)c1nc[nH]c1CCN2CC(C)C | -11.4
CN1CC[C@H]2CN(C(=O)COCc3nc4cc(F)ccc4[nH]3)C[C@H]21 | 2.77
CC1(C)CN(C(=O)CC2CCC2)C[C@]1(C)O | -9.15
Cc1ccsc1CN1CCCC(CNC(=O)c2ccc(N)nc2)C1 (centres undefined) | -2.25
Cc1ccc(-c2cn[nH]c2C2CCCN(c3nccc(N)n3)C2)cc1 (centres undefined) | 15.6
Cc1cc(C)n(NC(=O)c2ccccc2F)c(=O)c1 | -13.2
CCN(CC)C1COc2c(cc(Br)c(C)c2C)C1=O (centres undefined) | 0.331
Cc1cccc(OCC(O)CN2CCC(Cn3cccn3)CC2)c1 (centres undefined) | -1.43
Cc1ccc(CN2CCCN(Cc3cscn3)CC2)cc1 | -8.47

Structure (SMILES) | cytotoxicity at 10 µM [%]
N#Cc1ccc(OCC(=O)N2CCCC(n3cccn3)C2)cc1 (centres undefined) | -2.83
Cc1cnn(CC2CCCCN2C(=O)c2cccc3c2OCO3)c1 (centres undefined) | -4.89
CN(Cc1ccsc1)C(=O)Nc1cccnc1N1CCCC1 | -4.37
CN(Cc1ccc2c(c1)OCCO2)C(=O)NCCc1cnn(C)c1 | -9.12
Cn1cnc(S(=O)(=O)NCCCN2CCOCC2)c1Cl | -11.2
O=C(CN1CCC(N2CCNC2=O)CC1)NCC(F)(F)F | -3.35
O=S(=O)(CCCN1CCCC1Cn1cncn1)c1ccccc1 (centres undefined) | -7.64
c1ccc(C(OCCNC2CCc3ncnn3C2)c2ccccc2)cc1 (centres undefined) | -18.4
CCN(CC)C(=O)c1cc(C2CCCN2C)ccn1 (centres undefined) | -3.24
Cc1noc(C)c1CN1CC[C@H]2[C@H]1CCN2CC1CCOCC1 | 2
O=S(=O)(C1CC1)N1CC[C@@H](OCC2CC2)[C@@H]1Cc1ccncc1 | 10.9
CC(C)N1[C@H](Cn2cncn2)C[C@@H]2CN(Cc3ccsc3)CC[C@@H]21 | -117
COc1ncccc1CN1C[C@@H]2OCCN(CCN(C)C)[C@@H]2C1 | 11.8
Cn1ncc2c1C(COCC1CC1)N(C(=O)c1ccncn1)CC2 (centres undefined) | -132
COc1ccccc1CNC(Cc1cccs1)c1nc(C)cs1 (centres undefined) | -6.12
O=C(c1ccncc1)N1C[C@@H]2CCN(c3cccnc3)C[C@@H]2C1 | -71.5
CN1CCN(Cc2cccc(C#N)c2)Cc2cccnc21 | -83.2
Cc1noc(C)c1CN1CCN(CC2CC2)c2ncccc2C1 | 5.56
COc1ccc(CN2CCc3ncnc(C4CC4)c3CC2)cc1 | -148
CC1CCC(C(=O)N2CCC(n3cc(C4(O)CCCC4)nn3)CC2)CC1 (centres undefined) | 9.08
CC1=C(C#N)C(=O)NC(=O)/C1=C\c1c(C)[nH]n(-c2ccc(C)cc2)c1=O | 1.91
